In ChEMBL document CHEMBL1143909, “Novel cholesterol biosynthesis inhibitors targeting human lanosterol 14alpha-demethylase (CYP51)” (Bioorg Med Chem, 2008):
Active and inactive are the calls of the source. The rule behind the calls is not given here.

Columns and labels:
[1] = molecular target: T1, Lanosterol 14-alpha demethylase (Homo sapiens, UniProt Q16850); assay: Binding affinity to human His-tagged CYP51 expressed in Escherichia coli
T1 sequence (Q16850 whole entry): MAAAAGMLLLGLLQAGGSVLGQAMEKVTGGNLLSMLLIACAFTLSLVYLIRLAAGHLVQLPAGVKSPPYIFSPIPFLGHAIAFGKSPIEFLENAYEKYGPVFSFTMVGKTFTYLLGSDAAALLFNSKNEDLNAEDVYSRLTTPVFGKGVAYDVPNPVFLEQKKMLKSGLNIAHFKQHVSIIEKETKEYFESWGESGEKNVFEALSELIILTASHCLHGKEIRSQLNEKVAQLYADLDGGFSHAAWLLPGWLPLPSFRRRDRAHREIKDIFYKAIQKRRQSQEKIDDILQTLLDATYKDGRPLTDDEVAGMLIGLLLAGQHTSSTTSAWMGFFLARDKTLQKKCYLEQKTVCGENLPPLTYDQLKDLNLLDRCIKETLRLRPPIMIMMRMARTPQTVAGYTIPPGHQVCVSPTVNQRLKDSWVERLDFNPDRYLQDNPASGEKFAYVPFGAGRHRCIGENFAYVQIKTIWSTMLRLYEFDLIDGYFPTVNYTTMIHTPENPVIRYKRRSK
Outline: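 Purified His-tagged human CYP51 titrated with inhibitor at room temperature in 50 mM phosphate, 100 mM NaCl, 0.1 mM EDTA, 10% glycerol. Difference spectra recorded 350-500 nm; A412–A432 plotted against inhibitor concentration. Enzyme 0.5 or 2 µM, titration ranges 0.25-400 µM depending on compound. Apparent Kd from hyperbolic nonlinear fit of free inhibitor; three repeats per compound.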

HepG2 = assay: Ex vivo inhibition of CYP51 mediated cholesterol biosynthesis in human HepG2 cells assessed as increase in lanosterol accumulation at 10 uM relative to control
[2] = molecular target: T2, Delta(14)-sterol reductase TM7SF2 (Homo sapiens) (UniProt O76062); assay: Inhibition of Delta-(14)-sterol reductase in human HepG2 cells assessed as accumulation of FF-MAS; type: cell-based
T2 sequence (whole entry): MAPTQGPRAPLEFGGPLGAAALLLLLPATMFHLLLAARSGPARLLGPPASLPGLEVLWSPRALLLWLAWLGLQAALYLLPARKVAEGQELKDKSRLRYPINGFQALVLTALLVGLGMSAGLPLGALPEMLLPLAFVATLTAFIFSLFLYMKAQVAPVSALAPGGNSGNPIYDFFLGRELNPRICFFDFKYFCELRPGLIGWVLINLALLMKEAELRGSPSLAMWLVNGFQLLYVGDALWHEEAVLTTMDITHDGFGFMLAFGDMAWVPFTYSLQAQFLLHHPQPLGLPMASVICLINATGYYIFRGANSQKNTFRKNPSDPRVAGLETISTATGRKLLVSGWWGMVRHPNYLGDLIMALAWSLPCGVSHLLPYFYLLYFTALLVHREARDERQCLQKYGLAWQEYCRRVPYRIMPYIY
Outline: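 HepG2 cells grown 24 h at 37 °C, 5% CO2 in DMEM high with 5% calf serum, then 10 µM compound for 24 h. Fresh medium with [3H]acetate (40 µCi/ml) for 4 h. Sterols extracted from homogenate with ergosterol internal standard, separated by reversed-phase HPLC (100% acetonitrile, 40 °C) with radioactivity detection. Read as ratios to untreated cells: two experiments × two replicas, mean of 8 ratios ± SD.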

Br.CCCN(CCc1ccc(OC)c(OC)c1)CC(O)c1cccnc1 (centres undefined) showed a Kd [1] of 29.2 µM and an Activity (HepG2) of 1.8.

Br.CCCN(CCc1ccc(Cl)c(Cl)c1)CC(O)c1cc(C)ccn1 (centres undefined) showed a Kd [1] greater than 1000 µM and an Activity (HepG2) of 1.2.

Br.CCCN(CCc1ccc2ccccc2c1)CC(O)c1cccnc1 (centres undefined) was tested, and the Kd [1] was 0.34 µM and the Activity (HepG2) was 5.

Br.CCCN(CCc1ccc(F)c(F)c1)CC(O)c1cccnc1 (centres undefined) showed a Kd [1] of 27 µM and an Activity (HepG2) of 1.9.

For CCCN(CCc1cccnc1)CCc1cccc(F)c1, the Activity [2] was “Active”.

In the case of CC(=O)N1CCN(c2ccc(OC[C@H]3CO[C@](Cn4ccnc4)(c4ccc(Cl)cc4Cl)O3)cc2)CC1 [KETOCONAZOLE], the Kd [1] is reported as 0.11 µM.

Br.CCCN(CCc1ccc(Cl)c(Cl)c1)CC(O)c1cccnc1 (centres undefined) was tested, and the Kd [1] was 0.4 µM and the Activity (HepG2) was 6.

Compound Br.CCCN(CCc1cccnc1)CC(O)c1cccnc1 (centres undefined) has a Kd [1] of 260 µM and an Activity (HepG2) of 1.
